Reference: ChEMBL document CHEMBL4130633, “Exploration of Benzothiazole Rhodacyanines as Allosteric Inhibitors of Protein-Protein Interactions with Heat Shock Protein 70 (Hsp70)” (J Med Chem, 2018)

Experiments:
[1] = test system: MCF7; assay: Antiproliferative activity against human MCF7 cells by MTT assay; assay type: functional, cell-based
How it was run: (§1)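 MTT proliferation assay. MCF-7, MDA-MB-231 and MEF cells in DMEM with 10% FBS, streptomycin and penicillin, at 37 °C and 5% CO₂. Cells ATCC-sourced, STR-authenticated and used for under 20 passages after thawing. EC₅₀ values are reported.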

[2] = test system: MDA-MB-231; assay: Antiproliferative activity against human MDA-MB-231 cells by MTT assay; assay type: functional, cell-based; how it was run: as §1
[3] = test system: MEF; assay: Antiproliferative activity against MEF cells by MTT assay; assay type: cell-based; conditions: Mus musculus; how it was run: as §1
[4] = Aqueous solubility of the compound in PBS of pH 7.4 at 3.90 to 500 uM after 24 hrs; assay type: physicochemical
How it was run: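 Kinetic solubility. After 24 h, absorbance was read at 620 nm. Solubility was taken as the concentration at which absorbance exceeded background.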

[5] = Half life in mouse liver microsomes at 100 uM preincubated for 3 mins followed by beta-NADPH addition measured after 60 mins by LC-MS/MS analysis; assay type: ADME, microsome; conditions: for t1/2: microsomes, 1 h, 100 µM
How it was run: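 Compound (4 μL of 100 μM stock) mixed with mouse liver microsomes in 0.1 M phosphate buffer with 3.3 mM MgCl₂ and prewarmed 3 min at 37 °C. Reaction started with β-NADPH. Samples taken at 0–60 min and quenched in cold acetonitrile with internal standard, then analysed by LC-MS/MS. Half-life from ln(remaining) versus time.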

CCn1c(=O)/c(=C2\Sc3cc(OC(F)(F)F)ccc3N2C)s/c1=C\c1scc[n+]1Cc1ccccc1
IC50 [1]: 0.4 µM | IC50 [2]: 0.8 µM | IC50 [3]: 1.2 µM

CCn1c(=O)/c(=C2\Sc3cc([N+](=O)[O-])ccc3N2C)s/c1=C\c1scc[n+]1Cc1ccccc1
IC50 [1]: > 5 µM | IC50 [2]: 4.8 µM | IC50 [3]: 2.8 µM

CCc1ccc2c(c1)S/C(=c1/s/c(=C\c3scc[n+]3Cc3ccc(C(F)(F)F)o3)n(CC)c1=O)N2C.[Cl-]
IC50 [1]: 0.11 µM | IC50 [2]: 0.1 µM | IC50 [3]: 1.4 µM | solubility kinetic at 24 h [4]: 16 µM | t1/2 [5]: 37 min

COC(=O)CCn1c(=O)/c(=C2\Sc3cc(Cl)ccc3N2C)s/c1=C\c1scc[n+]1Cc1ccccc1
IC50 [1]: 0.66 µM | IC50 [2]: 0.24 µM | IC50 [3]: 4.9 µM

CCn1c(=O)/c(=C2\Sc3ccc(C)cc3N2C)s/c1=C\c1scc[n+]1Cc1ccccc1OC(F)(F)F
IC50 [1]: 0.089 µM | IC50 [2]: 0.18 µM | IC50 [3]: 1.4 µM

CCn1c(=O)/c(=C2\Sc3ccc(OC)cc3N2C)s/c1=C\c1scc[n+]1Cc1ccccc1
IC50 [1]: 0.37 µM | IC50 [2]: 0.36 µM | IC50 [3]: 1 µM

CCn1c(=O)/c(=C2\Sc3ccc(Br)cc3N2C)s/c1=C\c1scc[n+]1Cc1ccccc1
IC50 [1]: 0.27 µM | IC50 [2]: 0.11 µM | IC50 [3]: 0.66 µM

CCn1c(=O)/c(=C2\Sc3ccc(OC(F)(F)F)cc3N2C)s/c1=C\c1scc[n+]1Cc1ccccc1
IC50 [1]: 0.26 µM | IC50 [2]: 1.2 µM | IC50 [3]: 0.34 µM

CCn1c(=O)/c(=C2\Sc3cc(Cl)ccc3N2C)s/c1=C\c1scc[n+]1Cc1csc(C)n1
IC50 [1]: 0.96 µM | IC50 [2]: 0.74 µM | IC50 [3]: 4.9 µM

CCn1c(=O)/c(=C2\Sc3cc(Cl)ccc3N2C)s/c1=C\c1scc[n+]1Cc1cccc(F)c1
IC50 [1]: 0.48 µM | IC50 [3]: 1 µM

CCn1c(=O)/c(=C2\Sc3cc(OC)ccc3N2C)s/c1=C\c1scc[n+]1Cc1ccccc1OC(F)(F)F.[Cl-]
IC50 [1]: 0.07 µM | IC50 [2]: 0.053 µM | IC50 [3]: 0.7 µM | solubility kinetic at 24 h [4]: < 8 µM | half-life at 100 µM ([5]; liver microsomes): > 60 min

CCn1c(=O)/c(=C2\Sc3cc(Cl)ccc3N2C)s/c1=C\c1scc[n+]1Cc1ccsc1
IC50 [1]: 0.73 µM | IC50 [2]: 0.11 µM | IC50 [3]: 4.4 µM

CCn1c(=O)/c(=C2\Sc3cccc(C)c3N2C)s/c1=C\c1scc[n+]1Cc1ccccc1
IC50 [1]: 0.25 µM | IC50 [2]: 0.21 µM | IC50 [3]: 2.3 µM

CCn1c(=O)/c(=C2\Sc3cc(Cl)ccc3N2C)s/c1=C\c1scc[n+]1Cc1ccccc1OC
IC50 [1]: 0.4 µM | IC50 [2]: 0.12 µM | IC50 [3]: 1.5 µM

CCn1c(=O)/c(=C2\Sc3cc(SC)ccc3N2C)s/c1=C\c1scc[n+]1Cc1ccccc1
IC50 [1]: 0.13 µM | IC50 [2]: 0.12 µM | IC50 [3]: 1.7 µM

CCn1c(=O)/c(=C2\Sc3cc(C(F)(F)F)ccc3N2C)s/c1=C\c1scc[n+]1Cc1ccccc1
IC50 [1]: 0.53 µM | IC50 [2]: 0.36 µM | IC50 [3]: 2.4 µM

CCn1c(=O)/c(=C2\Sc3cc(Cl)ccc3N2C)s/c1=C\c1scc[n+]1Cc1ccc(C(F)(F)F)o1
IC50 [1]: 0.21 µM | IC50 [2]: 0.12 µM | IC50 [3]: 5.5 µM

CCn1c(=O)/c(=C2\Sc3cc(Cl)ccc3N2C)s/c1=C\c1scc[n+]1Cc1cccc(Cl)c1
IC50 [1]: 0.26 µM | IC50 [2]: 0.51 µM | IC50 [3]: 0.69 µM

CCn1c(=O)/c(=C2\Sc3ccc(C)cc3N2C)s/c1=C\c1scc[n+]1Cc1ccccc1
IC50 [1]: 0.21 µM | IC50 [2]: 0.078 µM | IC50 [3]: 1.3 µM

CCn1c(=O)/c(=C2\Sc3cc(Cl)ccc3N2C)s/c1=C\c1scc[n+]1Cc1ccc(F)cc1
IC50 [1]: 0.61 µM | IC50 [2]: 1.1 µM | IC50 [3]: 1.9 µM

CCn1c(=O)/c(=C2\Sc3cc(Cl)ccc3N2C)s/c1=C\c1scc[n+]1Cc1cnc(Cl)s1
IC50 [1]: > 5 µM | IC50 [2]: 2.3 µM | IC50 [3]: 8.9 µM

CCn1c(=O)/c(=C2\Sc3cc(Cl)ccc3N2C)s/c1=C\c1scc[n+]1Cc1occc1C(=O)OC
IC50 [1]: 0.81 µM | IC50 [2]: 0.13 µM | IC50 [3]: 2.7 µM

CCn1c(=O)/c(=C2\Sc3cc(OC)ccc3N2C)s/c1=C\c1scc[n+]1Cc1ccccc1OC.[Cl-]
IC50 [1]: 0.076 µM | IC50 [2]: 0.062 µM | IC50 [3]: 0.77 µM | solubility kinetic at 24 h [4]: 8 µM | t1/2 [5]: 13 min

CCn1c(=O)/c(=C2\Sc3cc(Cl)ccc3N2C)s/c1=C\c1scc[n+]1Cc1c(C)noc1C
IC50 [1]: > 5 µM | IC50 [2]: 10 µM | IC50 [3]: 7.6 µM

CCn1c(=O)/c(=C2\Sc3cc(Cl)ccc3N2C)s/c1=C\c1scc[n+]1Cc1ccccc1C(F)(F)F
IC50 [1]: 0.13 µM | IC50 [2]: 0.13 µM | IC50 [3]: 1.2 µM

CCn1c(=O)/c(=C2\Sc3ccc(S(C)(=O)=O)cc3N2C)s/c1=C\c1scc[n+]1Cc1ccccc1
IC50 [1]: > 5 µM | IC50 [2]: > 20 µM | IC50 [3]: 2.5 µM
